Measured values published in ChEMBL document CHEMBL3286101, “Probing of primed and unprimed sites of calpains: Design, synthesis and evaluation of epoxysuccinyl-peptide derivatives as selective inhibitors” (Eur J Med Chem, 2014).
pKi: −log10 of the molar value. Peptide text beside a SMILES is read from it. * marks the point of attachment. X4 = CC(C)C[C@H](NC(=O)[C@@H]1O[C@H]1C(=O)*)C(=O)N[C@@H](Cc1c[nH]c2ccccc12)C(=O)N[C@H](C(N)=O)[C@@H](C)O; X5 = CC(C)C[C@H](NC(=O)[C@H]1O[C@@H]1C(=O)*)C(=O)N[C@@H](Cc1c[nH]c2ccccc12)C(=O)N[C@H](C(N)=O)[C@@H](C)O; X3 = C[C@@H](O)[C@H](NC(=O)[C@@H]1CCCN1C(=O)[C@@H](NC(=O)[C@H]1O[C@@H]1C(=O)*)[C@@H](C)O)C(N)=O; X9 = C[C@@H](O)[C@H](NC(=O)[C@@H]1CCCN1C(=O)[C@@H](NC(=O)[C@@H]1O[C@H]1C(=O)*)[C@@H](C)O)C(N)=O; X10 = CC(C)C[C@H](NC(=O)[C@@H]1O[C@H]1C(=O)*)C(=O)N[C@@H](CO)C(=O)N[C@H](C(N)=O)[C@@H](C)O; X1 = CC(C)C[C@H](NC(=O)[C@H]1O[C@@H]1C(=O)*)C(=O)N1CCC[C@H]1C(=O)N[C@H](C(N)=O)[C@@H](C)O; X2 = CC(C)C[C@H](NC(=O)[C@@H]1O[C@H]1C(=O)*)C(=O)N1CCC[C@H]1C(=O)N[C@H](C(N)=O)[C@@H](C)O; X6 = CC(C)C[C@H](NC(=O)[C@H]1O[C@@H]1C(=O)*)C(=O)N[C@@H](CO)C(=O)N[C@H](C(N)=O)[C@@H](C)O; X7 = CC(C)[C@H](NC(=O)[C@@H]1O[C@H]1C(=O)*)C(=O)N1CCC[C@H]1C(=O)N[C@H](C(N)=O)[C@@H](C)O; X8 = CC(C)[C@H](NC(=O)[C@H]1O[C@@H]1C(=O)*)C(=O)N1CCC[C@H]1C(=O)N[C@H](C(N)=O)[C@@H](C)O

Assays:
[1] = Inhibition of rat calpain-2 large subnit/truncated small subunit expressed in Escherichia coli using Suc-LY-AMC as substrate by fluorescence assay
Outline: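 Rat calpain 2 is made from its 80-kDa large subunit and 21-kDa truncated small subunit, expressed in E. coli, purified on HisTrap and dialyzed into calpain buffer (10 mM HEPES, 150 mM NaCl, 1 mM EDTA, pH 7.5). The reaction starts when 0.2 μM enzyme is added to 100 µM Suc-LY-AMC, 3 mM Ca2+ and inhibitor at various concentrations. Fluorescence is read at 380/460 nm. Triplicates; mean ± S.D.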

[2] = target: T1, Calpain-1 catalytic subunit (Homo sapiens, UniProt P07384); experiment: Inhibition of calpain-1 (unknown origin) using Suc-LY-AMC as substrate by fluorescence assay
T1 sequence (P07384 whole entry): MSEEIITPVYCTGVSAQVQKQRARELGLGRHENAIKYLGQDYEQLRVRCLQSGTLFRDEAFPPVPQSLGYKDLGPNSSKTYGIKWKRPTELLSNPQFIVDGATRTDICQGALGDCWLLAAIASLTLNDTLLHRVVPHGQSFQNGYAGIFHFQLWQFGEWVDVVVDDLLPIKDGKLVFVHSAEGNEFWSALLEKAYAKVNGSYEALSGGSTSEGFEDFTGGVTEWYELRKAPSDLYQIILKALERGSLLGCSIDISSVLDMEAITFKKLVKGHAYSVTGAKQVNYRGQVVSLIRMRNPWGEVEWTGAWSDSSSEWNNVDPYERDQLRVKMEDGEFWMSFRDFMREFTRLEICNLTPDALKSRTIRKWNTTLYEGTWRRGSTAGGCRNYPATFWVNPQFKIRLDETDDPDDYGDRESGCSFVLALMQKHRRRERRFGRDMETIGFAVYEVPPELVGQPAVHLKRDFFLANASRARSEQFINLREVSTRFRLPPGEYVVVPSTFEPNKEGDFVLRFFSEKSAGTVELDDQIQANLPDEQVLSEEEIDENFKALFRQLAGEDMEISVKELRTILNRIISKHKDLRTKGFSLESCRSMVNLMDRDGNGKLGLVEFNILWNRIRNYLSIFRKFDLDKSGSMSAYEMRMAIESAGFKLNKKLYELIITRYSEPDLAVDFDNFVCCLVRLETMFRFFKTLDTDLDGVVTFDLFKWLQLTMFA
Outline: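 Human erythrocyte calpain 1 at 0.5 μM starts the reaction, added to 100 µM Suc-LY-AMC, 3 mM Ca2+ and inhibitor at various concentrations in 50 µL calpain buffer (10 mM HEPES, 150 mM NaCl, 1 mM EDTA, pH 7.5). Fluorescence is followed at 380/460 nm. Triplicate experiments; mean ± S.D.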

[3] = Retention time of the compound by RP-HPLC analysis; format: physicochemical
Outline: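 Analytical RP-HPLC on a C18 column (150 × 4.6 mm, 5 μm, 100 Å). Eluent A is 0.1% TFA in water and eluent B is 0.1% TFA in acetonitrile–water 80:20. Gradient runs 0% B for 2 min, then to 90% B at 22 min, at 1 mL/min and ambient temperature. Detection at 220 nm.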

Cathepsin B = Cathepsin B (Homo sapiens, UniProt P07858); experiment: Inhibition of cathepsin B (unknown origin) using substrate-3 as substrate by fluorescence assay
Outline: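 Human liver cathepsin B is activated in 0.25 mM MES containing 10 mM DTE. The reaction starts when it is added at 0.7 nM to 100 μM Z-Arg-AMC with inhibitor at various concentrations in 0.25 mM MES, pH 5.0. Fluorescence is followed at 380/460 nm. Triplicates; mean ± S.D.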

[4] = Selectivity ratio of Ki for cathepsin B (unknown origin) to Ki for rat calpain-2

CC(C)C[C@H](NC(=O)[C@H]1O[C@@H]1C(=O)N[C@@H](CO)C(=O)N1CCC[C@H]1C(=O)N1CCC[C@H]1C(=O)N1CCC[C@H]1C(=O)N[C@@H](CO)C(N)=O)C(=O)N1CCC[C@H]1C(=O)N[C@H](C(N)=O)[C@@H](C)O (X1-SPPPS-NH2)
pKi [1]: < 4.30
pKi [2]: 4.90
Retention_time [3]: 12.5 min
pKi (Cathepsin B): < 4.30

CC(C)C[C@H](NC(=O)[C@H]1O[C@@H]1C(=O)N[C@@H](CO)C(=O)N[C@@H](CCC(N)=O)C(=O)N1CCC[C@H]1C(=O)N1CCC[C@H]1C(=O)N[C@@H](CO)C(N)=O)C(=O)N1CCC[C@H]1C(=O)N[C@H](C(N)=O)[C@@H](C)O (X1-SQPPS-NH2)
pKi [1]: < 4.00
pKi [2]: < 4.00
Retention_time [3]: 10.8 min
pKi (Cathepsin B): < 4.00

CC(C)[C@H](NC(=O)[C@@H]1O[C@H]1C(=O)N[C@@H](CO)C(=O)N1CCC[C@H]1C(=O)N1CCC[C@H]1C(=O)N1CCC[C@H]1C(=O)N[C@@H](CO)C(N)=O)C(=O)N1CCC[C@H]1C(=O)N[C@H](C(N)=O)[C@@H](C)O (X7-SPPPS-NH2)
pKi [1]: < 4.00
pKi [2]: < 4.30
Retention_time [3]: 10.2 min
pKi (Cathepsin B): < 4.00

CC(C)[C@H](NC(=O)[C@H]1O[C@@H]1C(=O)N[C@@H](CO)C(=O)N1CCC[C@H]1C(=O)N1CCC[C@H]1C(=O)N1CCC[C@H]1C(=O)N[C@@H](CO)C(N)=O)C(=O)N1CCC[C@H]1C(=O)N[C@H](C(N)=O)[C@@H](C)O (X8-SPPPS-NH2)
pKi [1]: 4.53
pKi [2]: < 4.30
Retention_time [3]: 10.7 min
pKi (Cathepsin B): < 4.00

CC(C)C[C@H](NC(=O)[C@H]1O[C@@H]1C(=O)N[C@@H](CO)C(=O)N1CCC[C@H]1C(=O)N1CCC[C@H]1C(=O)N1CCC[C@H]1C(=O)N[C@@H](CO)C(N)=O)C(=O)N[C@@H](CO)C(=O)N[C@H](C(N)=O)[C@@H](C)O (X6-SPPPS-NH2)
pKi [1]: 4.84
pKi [2]: 4.66
Retention_time [3]: 10.3 min
pKi (Cathepsin B): < 4.30

CC(C)C[C@H](NC(=O)[C@H]1O[C@@H]1C(=O)N[C@@H](CCCNC(=N)N)C(=O)N1CCC[C@H]1C(=O)N1CCC[C@H]1C(=O)N1CCC[C@H]1C(=O)N[C@@H](CO)C(N)=O)C(=O)N1CCC[C@H]1C(=O)N[C@H](C(N)=O)[C@@H](C)O (X1-RPPPS-NH2)
pKi [1]: 4.75
pKi [2]: 4.62
Retention_time [3]: 11.1 min
pKi (Cathepsin B): < 4.30

CC(C)C[C@H](NC(=O)[C@H]1O[C@@H]1C(=O)N[C@H](C(=O)N1CCC[C@H]1C(=O)N1CCC[C@H]1C(=O)N1CCC[C@H]1C(=O)N[C@@H](CO)C(N)=O)[C@@H](C)O)C(=O)N1CCC[C@H]1C(=O)N[C@H](C(N)=O)[C@@H](C)O (X1-TPPPS-NH2)
pKi [1]: < 4.30
pKi [2]: 5.08
Retention_time [3]: 11 min
pKi (Cathepsin B): 4.92

CC(C)C[C@H](NC(=O)[C@@H]1O[C@H]1C(=O)N[C@@H](CO)C(=O)N1CCC[C@H]1C(=O)N1CCC[C@H]1C(=O)N1CCC[C@H]1C(=O)N[C@@H](CO)C(N)=O)C(=O)N1CCC[C@H]1C(=O)N[C@H](C(N)=O)[C@@H](C)O (X2-SPPPS-NH2)
pKi [1]: < 4.30
pKi [2]: < 4.00
Retention_time [3]: 10.9 min
pKi (Cathepsin B): < 4.30

CC(C)C[C@H](NC(=O)[C@H]1O[C@@H]1C(=O)N[C@@H](CO)C(=O)N[C@@H](CO)C(=O)N1CCC[C@H]1C(=O)N1CCC[C@H]1C(=O)N[C@@H](CO)C(N)=O)C(=O)N1CCC[C@H]1C(=O)N[C@H](C(N)=O)[C@@H](C)O (X1-SSPPS-NH2)
pKi [1]: < 4.00
pKi [2]: < 4.00
Retention_time [3]: 12 min
pKi (Cathepsin B): < 4.00

CC(C)C[C@H](NC(=O)[C@H]1O[C@@H]1C(=O)N[C@@H](CO)C(=O)N1CCC[C@H]1C(=O)N1CCC[C@H]1C(=O)N1CCC[C@H]1C(=O)N[C@@H](CO)C(N)=O)C(=O)N[C@@H](Cc1c[nH]c2ccccc12)C(=O)N[C@H](C(N)=O)[C@@H](C)O (X5-SPPPS-NH2)
pKi [1]: 5.39
pKi [2]: 4.77
Retention time [3]: 12.5 min
pKi (Cathepsin B): 5.30

CC(C)C[C@H](NC(=O)[C@@H]1O[C@H]1C(=O)N[C@@H](CO)C(=O)N[C@@H](CCC(N)=O)C(=O)N1CCC[C@H]1C(=O)N1CCC[C@H]1C(=O)N[C@@H](CO)C(N)=O)C(=O)N1CCC[C@H]1C(=O)N[C@H](C(N)=O)[C@@H](C)O (X2-SQPPS-NH2)
pKi [1]: < 4.00
pKi [2]: < 4.00
Retention_time [3]: 10.7 min
pKi (Cathepsin B): < 4.00

C[C@@H](O)[C@H](NC(=O)[C@@H]1CCCN1C(=O)[C@@H](NC(=O)[C@@H]1O[C@H]1C(=O)N[C@@H](CO)C(=O)N1CCC[C@H]1C(=O)N1CCC[C@H]1C(=O)N1CCC[C@H]1C(=O)N[C@@H](CO)C(N)=O)[C@@H](C)O)C(N)=O (X9-SPPPS-NH2)
pKi [2]: < 4.00
Retention_time [3]: 9.1 min

CC(C)C[C@H](NC(=O)[C@@H]1O[C@H]1C(=O)N[C@@H](CCCNC(=N)N)C(=O)N1CCC[C@H]1C(=O)N1CCC[C@H]1C(=O)N1CCC[C@H]1C(=O)N[C@@H](CO)C(N)=O)C(=O)N1CCC[C@H]1C(=O)N[C@H](C(N)=O)[C@@H](C)O (X2-RPPPS-NH2)
pKi [1]: < 4.30
pKi [2]: 4.58
Retention_time [3]: 11.1 min
pKi (Cathepsin B): < 4.00

CC(C)C[C@H](NC(=O)[C@@H]1O[C@H]1C(=O)N[C@@H](CO)C(=O)N1CCC[C@H]1C(=O)N1CCC[C@H]1C(=O)N1CCC[C@H]1C(=O)N[C@@H](CO)C(N)=O)C(=O)N[C@@H](Cc1c[nH]c2ccccc12)C(=O)N[C@H](C(N)=O)[C@@H](C)O (X4-SPPPS-NH2)
pKi [1]: 4.67
pKi [2]: 5.43
Retention_time [3]: 13.2 min
pKi (Cathepsin B): 5.35

CC(C)C[C@H](NC(=O)[C@@H]1O[C@H]1C(=O)N[C@@H](CO)C(=O)N[C@@H](CO)C(=O)N1CCC[C@H]1C(=O)N1CCC[C@H]1C(=O)N[C@@H](CO)C(N)=O)C(=O)N1CCC[C@H]1C(=O)N[C@H](C(N)=O)[C@@H](C)O (X2-SSPPS-NH2)
pKi [1]: < 4.00
pKi [2]: < 4.00
Retention_time [3]: 11.9 min
pKi (Cathepsin B): < 4.00

CC(C)C[C@H](NC(=O)[C@@H]1O[C@H]1C(=O)N[C@@H](CO)C(=O)N1CCC[C@H]1C(=O)N1CCC[C@H]1C(=O)N1CCC[C@H]1C(=O)N[C@@H](CO)C(N)=O)C(=O)N[C@@H](CO)C(=O)N[C@H](C(N)=O)[C@@H](C)O (X10-SPPPS-NH2)
pKi [2]: 4.51
Retention_time [3]: 10.2 min

CC(C)C[C@H](NC(=O)[C@@H]1O[C@H]1C(=O)N[C@H](C(=O)N1CCC[C@H]1C(=O)N1CCC[C@H]1C(=O)N1CCC[C@H]1C(=O)N[C@@H](CO)C(N)=O)[C@@H](C)O)C(=O)N1CCC[C@H]1C(=O)N[C@H](C(N)=O)[C@@H](C)O (X2-TPPPS-NH2)
pKi [1]: 5.37
pKi [2]: < 4.30
Ratio Ki [4]: 11.8
Retention_time [3]: 12.3 min
pKi (Cathepsin B): < 4.30

C[C@@H](O)[C@H](NC(=O)[C@@H]1CCCN1C(=O)[C@@H](NC(=O)[C@H]1O[C@@H]1C(=O)N[C@@H](CO)C(=O)N1CCC[C@H]1C(=O)N1CCC[C@H]1C(=O)N1CCC[C@H]1C(=O)N[C@@H](CO)C(N)=O)[C@@H](C)O)C(N)=O (X3-SPPPS-NH2)
pKi [1]: < 4.00
pKi [2]: < 4.00
Retention_time [3]: 9.7 min
pKi (Cathepsin B): < 4.00
